The text below walks through data of ChEMBL document CHEMBL1154610, “Discovery and preclinical evaluation of [4-[[1-(3-fluorophenyl)methyl]-1H-indazol-5-ylamino]-5-methylpyrrolo[2,1-f][1,2,4]triazin-6-yl]carbamic acid, (3S)-3-morpholinylmethyl ester (BMS-599626), a selective and orally efficacious inhibitor of human epidermal growth factor receptor 1 and 2 kinases” (J Med Chem, 2009).

The structures appear in SMILES notation.

Series [1] deals with BT-474. Briefly: Antiproliferative activity against human BT474 cells after 72 hrs by MTT assay. The settings on record: BT-474, 72 h. The series is classed as functional, cell-based. In a few lines:
(§1)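 Cell proliferation IC50 reported as the mean of three independent determinations. BT474 is a breast line (HER2+++/HER1+); A2780 serves as a HER-independent control.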
On the technique in general: Formazan colour is commonly taken as a measure of viable cells.

A short description of series [2]: Cmax in BALB/c mouse at 50 mg/kg, po. The series is classed as ADME, organism-based. Also noted: dose 50 mg/kg, route oral. Conditions: in vivo.
Series [3] relates to NCI-N87. Briefly: Antiproliferative activity against human NCI-N87 cells after 72 hrs by MTT assay. The series is classed as functional, cell-based. The settings on record: NCI-N87, 72 h.
The target of series [4] is Receptor tyrosine-protein kinase erbB-2 (Homo sapiens, UniProt P04626). Briefly: Inhibition of human recombinant HER2 expressed in Sf9 cells by liquid scintillation counting.
Series [5] in a line: AUC (0 to 4 hrs) in BALB/c mouse at 50 mg/kg, po. The series is classed as ADME, organism-based. Details: time < 4 hr, dose 50 mg/kg, route oral. The settings on record: plasma.
The subject of series [6] is A2780. The series is described as follows: Antiproliferative activity against human A2780 cells after 72 hrs by MTT assay. Conditions: A2780, 72 h. The series is classed as functional, cell-based. In a few lines: as §1
Series [7] is described as follows: Antiproliferative activity against mouse SAL2 cells after 72 hrs by MTT assay. The series is classed as functional, cell-based. Conditions: SAL2, 72 h.
In series [8] the target is Epidermal growth factor receptor (Homo sapiens, UniProt P00533). The series is described as follows: Inhibition of human recombinant HER1 expressed in Sf9 cells by liquid scintillation counting.
Series [9] has as its system Mus musculus. The series is described as follows: Plasma concentration in BALB/c mouse at 50 mg/kg, po. It counts as ADME, organism-based. Also noted: dose 50 mg/kg, route oral. The settings on record: in vivo. In a few lines:
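Compound given orally at 50 mg/kg as a solution in PEG400/Tween80/water (40:10:50) to three Balb/C mice. Plasma sampled over 4 h after dosing; AUC(0-4h), Cmax and 4 h concentration reported.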

A short description of series [10]: Metabolic stability in mouse liver microsomes assessed per mg of protein at 10 uM after 10 mins. It counts as ADME, Microsome. In a few lines: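 Mouse liver microsomes incubated with compound at 10 µM for 10 min; metabolic rate expressed as nmol/min/mg protein.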

Epidermal growth factor receptor, sequence (P00533 whole entry): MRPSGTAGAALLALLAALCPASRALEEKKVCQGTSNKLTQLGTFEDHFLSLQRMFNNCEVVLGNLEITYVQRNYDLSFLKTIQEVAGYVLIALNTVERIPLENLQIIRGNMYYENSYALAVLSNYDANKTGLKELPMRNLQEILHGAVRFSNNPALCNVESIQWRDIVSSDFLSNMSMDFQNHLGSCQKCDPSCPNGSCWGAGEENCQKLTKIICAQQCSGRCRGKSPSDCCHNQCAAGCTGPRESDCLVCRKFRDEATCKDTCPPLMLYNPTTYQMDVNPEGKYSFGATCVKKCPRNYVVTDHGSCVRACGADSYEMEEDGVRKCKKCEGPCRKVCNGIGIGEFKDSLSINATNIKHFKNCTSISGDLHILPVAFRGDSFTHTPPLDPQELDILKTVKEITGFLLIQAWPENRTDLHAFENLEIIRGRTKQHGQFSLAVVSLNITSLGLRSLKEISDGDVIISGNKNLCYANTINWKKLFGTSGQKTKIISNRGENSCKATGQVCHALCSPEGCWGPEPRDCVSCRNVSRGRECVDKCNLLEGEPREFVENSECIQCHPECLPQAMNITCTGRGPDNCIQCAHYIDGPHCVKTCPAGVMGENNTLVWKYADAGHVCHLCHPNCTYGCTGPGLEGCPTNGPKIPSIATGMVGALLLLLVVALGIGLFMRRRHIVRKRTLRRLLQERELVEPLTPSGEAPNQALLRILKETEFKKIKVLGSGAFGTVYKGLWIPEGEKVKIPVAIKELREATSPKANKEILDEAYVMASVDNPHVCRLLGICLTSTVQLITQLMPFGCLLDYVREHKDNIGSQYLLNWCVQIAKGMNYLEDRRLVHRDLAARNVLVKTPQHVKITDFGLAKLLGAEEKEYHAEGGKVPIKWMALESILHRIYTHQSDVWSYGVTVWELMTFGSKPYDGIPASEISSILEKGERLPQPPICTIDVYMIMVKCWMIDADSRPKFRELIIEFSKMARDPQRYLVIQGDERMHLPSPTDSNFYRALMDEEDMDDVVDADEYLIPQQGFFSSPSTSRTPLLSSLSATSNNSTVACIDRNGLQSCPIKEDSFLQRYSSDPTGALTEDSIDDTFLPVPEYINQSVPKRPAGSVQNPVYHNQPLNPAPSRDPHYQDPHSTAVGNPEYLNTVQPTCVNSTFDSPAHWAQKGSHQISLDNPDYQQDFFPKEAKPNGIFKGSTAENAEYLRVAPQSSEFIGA
Receptor tyrosine-protein kinase erbB-2, sequence (P04626 whole entry): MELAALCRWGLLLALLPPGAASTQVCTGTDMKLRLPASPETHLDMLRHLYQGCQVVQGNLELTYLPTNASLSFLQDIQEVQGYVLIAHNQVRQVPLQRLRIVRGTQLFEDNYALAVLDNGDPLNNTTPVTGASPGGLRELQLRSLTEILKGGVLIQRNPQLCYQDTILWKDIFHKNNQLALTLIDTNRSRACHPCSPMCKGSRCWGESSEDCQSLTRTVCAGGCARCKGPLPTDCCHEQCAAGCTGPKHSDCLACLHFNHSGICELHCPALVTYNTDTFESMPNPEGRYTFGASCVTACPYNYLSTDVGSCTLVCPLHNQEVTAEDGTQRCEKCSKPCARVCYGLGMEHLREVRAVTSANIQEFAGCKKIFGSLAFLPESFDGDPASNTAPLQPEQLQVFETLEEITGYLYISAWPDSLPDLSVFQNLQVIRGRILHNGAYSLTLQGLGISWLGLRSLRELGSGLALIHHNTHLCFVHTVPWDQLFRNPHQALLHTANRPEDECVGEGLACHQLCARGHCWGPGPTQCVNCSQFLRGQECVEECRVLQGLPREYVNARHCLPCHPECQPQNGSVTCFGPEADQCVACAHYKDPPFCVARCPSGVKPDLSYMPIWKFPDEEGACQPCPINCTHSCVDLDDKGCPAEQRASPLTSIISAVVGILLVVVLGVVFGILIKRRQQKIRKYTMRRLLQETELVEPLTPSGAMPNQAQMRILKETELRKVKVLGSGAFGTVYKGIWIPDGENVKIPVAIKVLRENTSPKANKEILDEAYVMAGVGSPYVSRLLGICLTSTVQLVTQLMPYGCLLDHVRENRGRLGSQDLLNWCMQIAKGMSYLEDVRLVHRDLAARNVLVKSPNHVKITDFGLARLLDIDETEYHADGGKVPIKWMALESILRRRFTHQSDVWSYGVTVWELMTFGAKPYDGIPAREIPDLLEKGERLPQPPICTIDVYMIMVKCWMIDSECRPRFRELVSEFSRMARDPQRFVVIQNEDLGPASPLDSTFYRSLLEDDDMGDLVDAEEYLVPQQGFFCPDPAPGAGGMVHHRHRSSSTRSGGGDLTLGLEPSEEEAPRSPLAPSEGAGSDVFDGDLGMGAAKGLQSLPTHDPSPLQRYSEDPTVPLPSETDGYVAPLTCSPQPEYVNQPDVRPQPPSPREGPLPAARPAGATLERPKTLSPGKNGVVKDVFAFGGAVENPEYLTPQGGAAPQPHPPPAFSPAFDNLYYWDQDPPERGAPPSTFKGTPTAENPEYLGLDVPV

As for `CCC1=C2C(Nc3ccc4c(cnn4Cc4ccccc4)c3)=NC=NC2N=C1NC(=O)OCCn1ccnc1` (centres undefined), the 50% inhibitory concentration (IC50) – broadly, the midpoint of a concentration-inhibition curve – in [1] is 860 nM; in series [3], 980 nM; in series [4] it was 44 nM; in [6] it was over 5000 nM; in series [7], 460 nM; in [8], 40 nM. In addition, in series [2], the concentration peaked (Cmax) at 9900 nM. Moreover, the area under the curve AUC(0-t) (usually the area under the concentration-time curve up to a stated or last time point) at 4 h in [5] was found to be 36 µM·h. This compound also displayed a concentration in [9] of 9900 nM.
Take `CCc1c(NC(=O)OC[C@@H]2COCCN2)cn2ncnc(Nc3ccc4c(cnn4Cc4ccccc4)c3)c12`: the 50% inhibitory concentration (IC50) stood at 420 nM in [1]; 350 nM in series [3]; 21 nM in [4]; 4510 nM in series [6]; 170 nM in [7]; 33 nM in [8]. In addition, the Cmax (commonly the highest concentration seen after dosing) in series [2] was found to be 3500 nM. The same compound gave an exposure AUC(0-t) at 4 h in series [5] of 11 µM·h. The compound also showed a Stability in series [10] of 0.14 nmol/min. The same compound registered a concentration in [9] of 2600 nM.
Take `CCC1=C2C(Nc3ccc4c(cnn4Cc4ccccc4)c3)=NC=NC2N=C1NC(=O)OCCN1CCCCC1` (centres undefined): the IC50 was 310 nM in series [1]; 390 nM in series [3]; 28 nM in series [4]; 380 nM in series [7]; 38 nM in series [8]. Further, the Cmax in series [2] was found to be 1700 nM. The AUC(0-t) at 4 h in series [5] came out at 5.5 µM·h. For the same compound, the Stability in series [10] came out at 0.27 nmol/min. Besides, the concentration in [9] stood at 1300 nM.
As to `CCC1=C2C(Nc3ccc4c(cnn4Cc4ccccc4)c3)=NC=NC2N=C1NC(=O)OCC1CCCNC1` (centres undefined), the IC50 in series [1] came out at 310 nM; in series [3], 320 nM; in [4], 29 nM; in series [6], 3900 nM; in [7], 480 nM; in series [8] it was 38 nM. Moreover, the highest level in [2] (Cmax) was 1200 nM. The exposure AUC(0-t) at 4 h in [5] stood at 3.6 µM·h. Moreover, in series [9], the concentration was 1200 nM.
With `CCC1=C2C(Nc3ccc4c(cnn4Cc4ccccc4)c3)=NC=NC2N=C1NC(=O)O[C@H]1CC[C@@](C)(N)CC1` (some centres undefined), the half-inhibitory concentration (IC50) in [1] was determined as 130 nM; in series [3], 170 nM; in series [4], 20 nM; in series [6] it was 5220 nM; in [7] it was 370 nM; in series [8] it was 19 nM. The compound further returned a maximum concentration (Cmax) in series [2] of 480 nM. In [5], this compound gave an AUC(0-t) at 4 h of 1.76 µM·h. This compound also displayed a Stability in [10] of 0.02 nmol/min. Moreover, the concentration in series [9] came to 460 nM.
`CCC1=C2C(Nc3ccc4c(cnn4Cc4ccccc4)c3)=NC=NC2N=C1NC(=O)OCC1CCNCC1` (centres undefined): the IC50 in series [1] turned out to be 90 nM; in series [3] it was 170 nM; in series [4], 23 nM; in series [7] it was 130 nM; in series [8], 30 nM. The same compound registered a Cmax in series [2] of 450 nM. For the same compound, the AUC(0-t) at 4 h in series [5] stood at 1.3 µM·h. This compound showed a concentration in series [9] of 260 nM.
Turning to `CCC1=C2C(Nc3ccc4c(cnn4Cc4ccccc4)c3)=NC=NC2N=C1NC(=O)OCCN1CCNCC1` (centres undefined), the half-maximal inhibitory concentration (IC50) in series [1] worked out at 71 nM; in [3], 100 nM; in series [4], 18 nM; in [7], 250 nM; in series [8], 21 nM. This compound had a Cmax in series [2] of 300 nM. The compound also showed an exposure AUC(0-t) at 4 h in series [5] of 0.62 µM·h. The compound further yielded a Stability in series [10] of 0.1 nmol/min. For the same compound, the concentration in [9] is 300 nM.
Turning to `CCC1=C2C(Nc3ccc4c(cnn4Cc4ccccc4)c3)=NC=NC2N=C1NC(=O)OCCN1CCOCC1` (centres undefined), the IC50 was found to be 550 nM in [1]; 520 nM in series [3]; 77 nM in series [4]; 500 nM in [7]; 111 nM in series [8]. The Cmax in [2] worked out at 11000 nM. Besides, the AUC(0-t) at 4 h in series [5] is 29 µM·h. This compound also came in with a concentration in series [9] of 4900 nM.
On to `CCC1=C2C(Nc3ccc4c(cnn4Cc4cccc(F)c4)c3)=NC=NC2N=C1NC(=O)OC[C@@H]1COCCN1` (some centres undefined), for which the IC50 came to 190 nM in [1]; 340 nM in series [3]; 22 nM in series [4]; 8070 nM in series [6]; 230 nM in series [7]; 23 nM in [8]. Moreover, the Cmax in [2] came to 5100 nM. The AUC(0-t) at 4 h in [5] came to 16.2 µM·h. Also, the Stability in [10] was found to be 0.01 nmol/min. In series [9], this compound registered a concentration of 5100 nM.
For `CCC1=C2C(Nc3ccc4c(cnn4Cc4ccccc4)c3)=NC=NC2N=C1NC(=O)OCCC1CCNCC1` (centres undefined), the half-inhibitory concentration (IC50) in series [1] was determined as 130 nM; in series [3], 210 nM; in [4], 37 nM; in [7] it was 490 nM; in series [8], 44 nM. The compound also returned a Cmax in [2] of 250 nM. Besides, the area under the curve AUC(0-t) at 4 h in series [5] came out at 0.53 µM·h. In [9], this compound showed a concentration of 110 nM.
For `CCC1=C2C(Nc3ccc4c(cnn4Cc4ccccc4)c3)=NC=NC2N=C1NC(=O)OCC1CCCCN1` (centres undefined), the concentration for half-maximal inhibition (IC50) in series [1] turned out to be 470 nM; in [3], 430 nM; in [4], 30 nM; in [6], 4750 nM; in [7], 250 nM; in series [8], 45 nM. The peak concentration (Cmax) in series [2] stood at 2300 nM. In series [5], this compound gave an AUC(0-t) at 4 h of 7.2 µM·h. The compound also returned a concentration in series [9] of 2300 nM.
